According to ChEMBL document CHEMBL1135864, “Novel amide-based inhibitors of inosine 5'-monophosphate dehydrogenase” (Bioorg Med Chem Lett, 2002):

Key:
[1] = target: T1, Inosine-5'-monophosphate dehydrogenase 2 (Homo sapiens, UniProt P12268); test: Inhibitory activity of compound was evaluated against the Inosine-5'-monophosphate dehydrogenase 2
In short: (§1)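 Human type II IMPDH expressed in and purified from E. coli, used at 40 nM. Buffer was 0.1 M Tris, 0.1 M KCl, 3 mM EDTA pH 8.0 with 2 mM DTT and 400 µM IMP. Compounds were added from DMSO (final 2.5%), and the reaction was started with NAD (final 400 µM). After 2 h at 25 °C, NADH absorbance was read at 340 nm. IC50 was taken from a four-parameter logistic fit.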

[2] = tested on: CCRF-CEM; test: Inhibition of human T-lymphoblast CEM cell (ATCC) proliferation; At this concentration no inhibition was observed; format: functional, cell-based
[3] = tested on: CCRF-CEM; test: The human T-lymphoblast CEM cell (ATCC) proliferation inhibitory activity was determined; format: functional, cell-based
In short: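 CEM human T-lymphoblasts were grown in RPMI 1640 with 10% heat-inactivated FBS and penicillin/streptomycin, then seeded at 3000 cells/well with 0.5% DMSO. Compounds were tested in triplicate, top final concentration 10 uM, in 3-fold serial dilutions, for 72 h at 5% CO2. Viability was read by Alamar Blue (10% v/v, final 5 h), fluorescence ex/em 530/590 nm.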

[4] = target: T1, Inosine-5'-monophosphate dehydrogenase 2; test: Inhibitory activity of compound was evaluated against the inosine monophosphate dehydrogenase -II (IMPDH-II) enzyme; in short: as §1
[5] = target: Inosine-5'-monophosphate dehydrogenase 1 (Homo sapiens, UniProt P20839); test: Inhibitory activity of compound was evaluated against the Inosine-5'-monophosphate dehydrogenase 1
Chain of Inosine-5'-monophosphate dehydrogenase 1 (P20839 whole entry): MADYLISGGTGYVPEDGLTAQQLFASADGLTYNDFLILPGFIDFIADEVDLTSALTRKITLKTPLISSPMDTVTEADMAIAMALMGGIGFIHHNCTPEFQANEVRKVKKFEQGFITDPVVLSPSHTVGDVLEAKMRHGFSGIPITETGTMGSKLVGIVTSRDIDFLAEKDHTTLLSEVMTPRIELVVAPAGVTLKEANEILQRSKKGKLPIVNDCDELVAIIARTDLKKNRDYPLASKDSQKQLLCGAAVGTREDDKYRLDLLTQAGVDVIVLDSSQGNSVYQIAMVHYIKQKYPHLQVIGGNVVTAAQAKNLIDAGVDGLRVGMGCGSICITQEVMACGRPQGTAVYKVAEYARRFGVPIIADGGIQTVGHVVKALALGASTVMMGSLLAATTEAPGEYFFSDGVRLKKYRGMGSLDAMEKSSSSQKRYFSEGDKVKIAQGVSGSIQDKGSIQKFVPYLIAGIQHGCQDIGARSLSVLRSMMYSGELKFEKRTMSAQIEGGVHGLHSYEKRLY

| Compound | IC50 [1] [nM] | IC50 [2] [nM] | IC50 [3] [nM] | IC50 [4] [nM] | IC50 [5] [nM] |
| --- | --- | --- | --- | --- | --- |
| COc1ccccc1/C=C\C(=O)Nc1ccc(-c2cnco2)c(OC)c1 | 960 | > 1000 | – | – | – |
| COc1cc(NC(=O)/C=C/c2c[nH]c3ccccc23)ccc1-c1cnco1 | 410 | > 1000 | – | – | – |
| COc1cc(NC(=O)c2cc(C)c(C)o2)ccc1-c1cnco1 | 540 | > 1000 | – | – | – |
| COc1cc(NC(=O)/C=C/c2cccc(C)c2)ccc1-c1cnco1 | 590 | > 1000 | – | – | – |
| COc1cc(NC(=O)c2ccc3c(c2)OCO3)ccc1-c1cnco1 | 330 | > 1000 | – | – | – |
| COc1cc(NC(=O)/C=C/c2ccccc2Cl)ccc1-c1cnco1 | 60 | > 1000 | – | – | – |
| COc1cc(NC(=O)c2cc3ccccc3o2)ccc1-c1cnco1 | 210 | > 1000 | – | – | – |
| COc1cc(NC(=O)c2occc2C)ccc1-c1cnco1 | > 1000 | > 1000 | – | – | – |
| COc1cc(NC(=O)c2ccc(C(C)(C)C)o2)ccc1-c1cnco1 | 130 | > 1000 | – | – | – |
| COc1cc(NC(=O)c2ccc(C)s2)ccc1-c1cnco1 | 110 | – | 8800 | – | – |
| COc1cc(NC(=O)/C=C/c2ccc3ccccc3n2)ccc1-c1cnco1 | 630 | > 1000 | – | – | – |
| COc1cc(NC(=O)c2c[nH]c3ccccc23)ccc1-c1cnco1 | > 3000 | > 1000 | – | – | – |
| COc1cc(NC(=O)c2ccc3[nH]ccc3c2)ccc1-c1cnco1 | 630 | > 1000 | – | – | – |
| COc1cc(NC(=O)Cc2ccccc2)ccc1-c1cnco1 | 970 | > 1000 | – | – | – |
| COc1cc(NC(=O)/C=C/c2ccncc2)ccc1-c1cnco1 | 57 | – | 8700 | – | – |
| COc1cc(NC(=O)c2[nH]nc3ccccc23)ccc1-c1cnco1 | > 1000 | > 1000 | – | – | – |
| COc1cc(NC(=O)c2cc3ccccc3s2)ccc1-c1cnco1 | 170 | > 1000 | – | – | – |
| COc1cc(NC(=O)/C=C/c2ccccc2)ccc1-c1cnco1 | 73 | > 1000 | – | – | – |
| COc1cc(NC(=O)/C=C/c2ccc(Cl)cc2)ccc1-c1cnco1 | 230 | > 1000 | – | – | – |
| COc1cc(NC(=O)/C=C/c2ccccc2C)ccc1-c1cnco1 | 35 | > 1000 | – | – | – |

| Compound | IC50 [1] [nM] | IC50 [2] [nM] | IC50 [3] [nM] | IC50 [4] [nM] | IC50 [5] [nM] |
| --- | --- | --- | --- | --- | --- |
| COc1ccccc1/C=C/C(=O)Nc1ccc(-c2cnco2)c(OC)c1 | 110 | > 1000 | – | – | – |
| COc1cc(NC(=O)c2ccc(C)c(C)c2)ccc1-c1cnco1 | 260 | > 1000 | – | – | – |
| COc1cc(NC(=O)c2cc3ccccn3c2)ccc1-c1cnco1 | 140 | > 1000 | – | – | – |
| COc1cc(NC(=O)/C=C/c2ccc(F)cc2)ccc1-c1cnco1 | 120 | > 1000 | – | – | – |
| COc1cc(NC(=O)c2ccc(-c3ccccn3)s2)ccc1-c1cnco1 | 870 | > 1000 | – | – | – |
| COc1cc(NC(=O)/C=C/c2ccc(C)cc2)ccc1-c1cnco1 | 210 | > 1000 | – | – | – |
| COc1cc(NC(=O)c2cccs2)ccc1-c1cnco1 | 810 | > 1000 | – | – | – |
| COc1cc(NC(=O)/C=C/c2cccc(Cl)c2)ccc1-c1cnco1 | 300 | > 1000 | – | – | – |
| COc1cc(NC(=O)c2ccccc2)ccc1-c1cnco1 | – | > 1000 | – | 630 | – |
| COc1cc(NC(=O)/C=C/c2ccccc2F)ccc1-c1cnco1 | 740 | > 1000 | – | – | – |
| COc1cc(NC(=O)/C=C/c2c(C)cc(F)cc2C)ccc1-c1cnco1 | 75 | > 1000 | – | – | – |
| COc1cc(NC(=O)c2cc3ccccc3[nH]2)ccc1-c1cnco1 | 110 | > 1000 | – | – | > 1000 |
| COc1cc(NC(=O)/C=C/c2cccnc2)ccc1-c1cnco1 | 210 | > 1000 | – | – | – |
| COc1cc(NC(=O)c2cccn2C)ccc1-c1cnco1 | 890 | > 1000 | – | – | – |
| COc1cc(NC(=O)c2ccco2)ccc1-c1cnco1 | 2500 | > 1000 | – | – | – |
| COc1cc(NC(=O)/C=C/c2cccs2)ccc1-c1cnco1 | 66 | > 1000 | – | – | – |
| COc1cc(NC(=O)c2cc3ccccc3n2C)ccc1-c1cnco1 | 130 | – | 7700 | – | – |
| COc1cc(NC(=O)/C=C/c2cccc(F)c2)ccc1-c1cnco1 | 200 | > 1000 | – | – | – |
| COc1cc(NC(=O)/C=C/c2ccco2)ccc1-c1cnco1 | 28 | – | 6600 | – | – |
| COc1cc(NC(=O)Nc2cccc(C)c2)ccc1-c1cnco1 | – | > 1000 | – | – | – |
